Data reported in ChEMBL document CHEMBL1687894, “Design, synthesis and evaluation of 3-methylene-substituted indolinones as antimalarials” (Eur J Med Chem, 2011).

Key:
Falcipain 2 = target: T1, Falcipain 2 (Plasmodium falciparum, UniProt Q9N6S8); assay: Inhibition of Plasmodium falciparum falcipain 2 incubated with compound for 10 mins before addition of 25 uM Z-Leu-Arg-AMC substrate by fluorescence spectrophotometry
T1 sequence (Q9N6S8 whole entry): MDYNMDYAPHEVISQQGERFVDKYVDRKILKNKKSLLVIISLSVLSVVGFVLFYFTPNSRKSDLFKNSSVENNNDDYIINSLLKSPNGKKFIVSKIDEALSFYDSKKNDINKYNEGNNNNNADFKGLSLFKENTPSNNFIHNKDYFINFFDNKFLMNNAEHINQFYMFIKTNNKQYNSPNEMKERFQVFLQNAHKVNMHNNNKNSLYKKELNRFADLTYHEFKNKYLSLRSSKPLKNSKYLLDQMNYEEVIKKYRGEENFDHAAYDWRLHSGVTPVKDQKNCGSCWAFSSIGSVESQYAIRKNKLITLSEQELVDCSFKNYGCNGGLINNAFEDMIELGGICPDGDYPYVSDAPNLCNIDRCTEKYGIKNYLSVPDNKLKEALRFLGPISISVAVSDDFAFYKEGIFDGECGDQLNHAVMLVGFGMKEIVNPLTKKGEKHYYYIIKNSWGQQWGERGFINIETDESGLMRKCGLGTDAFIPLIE
Method in brief: (§1)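 Run at 25 °C in 100 mM sodium acetate pH 6.0 with 5 mM DTT and 0.75% DMSO. Enzyme was preincubated 10 min with compound diluted from DMSO, then Z-Leu-Arg-AMC was added and fluorescence was read immediately. Eight inhibitor concentrations were made by fivefold serial dilution. IC50 was fitted to percent inhibition versus a no-inhibitor control against log concentration.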

Plasmodium falciparum = assay: Antiplasmodial activity against chloroquine-resistant Plasmodium falciparum W2 infected in human red blood cells assessed as inhibition of ring-stage parasite growth after 48 hrs by flow cytometry; format: functional, organism-based; conditions: W2, 48 h
[1] = target: T2, Cysteine protease falcipain-3 (Plasmodium falciparum, UniProt Q9NAW4); assay: Inhibition of Plasmodium falciparum falcipain 3 incubated with compound for 10 mins before addition of 25 uM Z-Leu-Arg-AMC substrate by fluorescence spectrophotometry; method in brief: as §1
T2 sequence (Q9NAW4 whole entry): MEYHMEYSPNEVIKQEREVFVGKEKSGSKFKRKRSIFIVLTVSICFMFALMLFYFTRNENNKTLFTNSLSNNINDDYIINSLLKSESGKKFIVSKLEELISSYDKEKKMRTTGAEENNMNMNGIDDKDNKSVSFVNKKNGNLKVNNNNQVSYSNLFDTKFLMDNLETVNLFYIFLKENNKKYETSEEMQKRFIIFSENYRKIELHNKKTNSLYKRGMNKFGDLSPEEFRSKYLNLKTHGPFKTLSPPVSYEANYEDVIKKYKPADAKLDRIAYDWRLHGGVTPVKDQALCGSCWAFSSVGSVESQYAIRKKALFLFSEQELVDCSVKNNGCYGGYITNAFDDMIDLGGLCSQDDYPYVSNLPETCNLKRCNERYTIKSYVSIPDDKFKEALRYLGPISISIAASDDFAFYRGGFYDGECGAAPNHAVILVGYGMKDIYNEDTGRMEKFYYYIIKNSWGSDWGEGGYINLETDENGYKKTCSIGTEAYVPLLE

| SMILES | IC50 (Falcipain 2) [µM] | IC50 (Plasmodium falciparum) [µM] | IC50 [1] [µM] |
| --- | --- | --- | --- |
| CN(C)C=C1C(=O)N(C)c2ccccc21 | > 50 | > 50 |  |
| CN(C)C=C1C(=O)Nc2ccc(Cl)cc21 | > 50 | > 50 |  |
| CCOC(=O)[C@H](Cc1ccccc1)NC=C1C(=O)Nc2ccccc21 | > 50 | > 10 |  |
| CN(C)C=C1C(=O)Nc2cc(Cl)ccc21 | > 50 | > 50 |  |
| O=C1Nc2c(Cl)cccc2C1=CNCCNc1ccnc2cc(Cl)ccc12 |  | 0.14 |  |
| CC(C)CCNC(=O)[C@H](CC(C)C)NC=C1C(=O)Nc2ccc(Cl)cc21 | 44.1 | 18.7 | > 50 |
| CC(C)CCNC(=O)[C@H](CC(C)C)NC=C1C(=O)Nc2cc(Cl)ccc21 | 48.5 | 15.9 | > 50 |
| CC(C)CCNC(=O)[C@H](Cc1ccccc1)NC=C1C(=O)Nc2ccc(Cl)cc21 | 43.3 | > 50 | > 50 |
| CC(C)C[C@H](NC(=O)[C@H]1O[C@@H]1C(=O)O)C(=O)NCCCCN=C(N)N [E-64] | 0.112 |  | 0.481 |
| CN1C(=O)C(=CNCCCNc2ccnc3cc(Cl)ccc23)c2ccccc21 | > 50 | 0.29 |  |
| CN(C)C=C1C(=O)Nc2c(Cl)cccc21 | > 50 | > 50 |  |
| CC(C)CCNC(=O)[C@H](CCc1ccccc1)NC=C1C(=O)Nc2ccccc21 | 49.9 | 18.6 | > 50 |
| O=C1Nc2ccccc2C1=CNc1ccccc1 | > 50 | > 10 |  |
| O=C1Nc2ccc(Cl)cc2C1=CNCCCNc1ccnc2cc(Cl)ccc12 | > 50 | 0.2 |  |
| CC(C)CCNC(=O)[C@H](CC(C)C)NC=C1C(=O)Nc2c(Cl)cccc21 | 42.1 | 15.7 | > 50 |
| O=C1Nc2ccccc2C1=CNCCCNc1ccnc2cc(Cl)ccc12 | > 50 | 0.42 |  |
| CC(C)CCNC(=O)[C@H](CC(C)C)NC=C1C(=O)N(C)c2ccccc21 | > 50 | 23.5 | > 50 |
| CCOC(=O)CNC=C1C(=O)Nc2ccccc21 | > 50 | 10.8 |  |
| CC(C)CCNC(=O)[C@H](CCc1ccccc1)NC=C1C(=O)Nc2c(Cl)cccc21 | 44 | 13.4 | > 50 |
| O=C1Nc2cc(Cl)ccc2C1=CNCCCNc1ccnc2cc(Cl)ccc12 | > 50 | 0.18 |  |
| CC(C)CCNC(=O)[C@H](CC(C)C)NC=C1C(=O)Nc2ccccc21 | > 50 | 30.7 | > 50 |
| O=C1Nc2ccccc2C1=CSCc1ccccc1 | > 50 | > 10 |  |
| CC(C)CCNC(=O)CNC=C1C(=O)Nc2ccccc21 | > 50 | 26.7 | > 50 |
| O=C1Nc2c(Cl)cccc2C1=CNCCCNc1ccnc2cc(Cl)ccc12 | > 50 | 0.17 |  |
| CN(C)C=C1C(=O)Nc2ccccc21 | > 50 | > 50 |  |
